According to ChEMBL document CHEMBL3098086, “Synthesis and biological evaluation of α-triazolyl chalcones as a new type of potential antimicrobial agents and their interaction with calf thymus DNA and human serum albumin” (Eur J Med Chem, 2014):
Values after ≈ are worked out from the molar mass of the structure shown. Active and inactive are the calls of the source. The calls are words filed in the database; no cut-off is given here.

Experiments:
Pseudomonas aeruginosa = assay: Antibacterial activity against Pseudomonas aeruginosa ATCC 27853 after 24 hrs by twofold serial dilution method; type: functional; conditions: ATCC 27853, 24 h
How it was run: (§1)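 Bacterial strains: S. aureus ATCC 25923, B. subtilis ATCC 21216, M. luteus ATCC 4698, E. coli JM109, P. aeruginosa ATCC 27853, B. proteus ATCC 13315. MICs by two-fold broth microdilution in 96-well plates per NCCLS. Chloromycin and Norfloxacin served as positive controls.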

Candida = assay: Antifungal activity against Candida mycoderma ATCC 96918 after 24 hrs by micro broth dilution method; type: functional; conditions: ATCC 96918, 24 h
How it was run: (§2)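 Fungi: C. albicans ATCC 76615 and C. mycoderma ATCC 96918. MICs by two-fold broth microdilution in 96-well plates per NCCLS. Fluconazole served as positive control.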

Salmonella typhi = assay: Antibacterial activity against Bacillus typhi after 24 hrs by twofold serial dilution method; type: functional, Salmonella enterica subsp. enterica serovar Typhi; conditions: Salmonella enterica
How it was run: (§3)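 Two-fold broth microdilution per NCCLS recommendations. The MIC was read as the minimum inhibitory concentration. Chloromycin and Norfloxacin served as positive controls. Strains were Bacillus typhi (Gram-negative panel) and methicillin-resistant S. aureus N315.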

Candida albicans = assay: Antifungal activity against Candida albicans ATCC 76615 after 24 hrs by micro broth dilution method; type: functional; conditions: ATCC 76615, 24 h; how it was run: as §2
Staphylococcus aureus [1] = assay: Antibacterial activity against methicillin-resistant staphylococcus aureus N315 after 24 hrs by twofold serial dilution method; type: functional; conditions: N315, 24 h; how it was run: as §3
Micrococcus luteus = assay: Antibacterial activity against Micrococcus luteus ATCC 4698 after 24 hrs by twofold serial dilution method; type: functional; conditions: ATCC 4698, 24 h; how it was run: as §1
Bacillus = assay: Antibacterial activity against Bacillus proteus ATCC 13315 after 24 hrs by twofold serial dilution method; type: functional; conditions: ATCC 13315, 24 h; how it was run: as §1
Staphylococcus aureus [2] = assay: Antibacterial activity against Staphylococcus aureus ATCC 25923 after 24 hrs by twofold serial dilution method; type: functional; conditions: ATCC 25923, 24 h; how it was run: as §1
Escherichia coli = assay: Antibacterial activity against Escherichia coli JM109 after 24 hrs by twofold serial dilution method; type: functional; conditions: JM109, 24 h; how it was run: as §1
Bacillus subtilis = assay: Antibacterial activity against Bacillus subtilis ATCC 21216 after 24 hrs by twofold serial dilution method; type: functional; conditions: ATCC 21216, 24 h; how it was run: as §1
Albumin [3] = target: T1, Albumin (Homo sapiens, UniProt P02768); assay: Binding affinity to human serum albumin at pH 7.4 at 310 K by fluorescence quenching analysis; type: ADME; conditions: isolated protein
T1 sequence (P02768 whole entry): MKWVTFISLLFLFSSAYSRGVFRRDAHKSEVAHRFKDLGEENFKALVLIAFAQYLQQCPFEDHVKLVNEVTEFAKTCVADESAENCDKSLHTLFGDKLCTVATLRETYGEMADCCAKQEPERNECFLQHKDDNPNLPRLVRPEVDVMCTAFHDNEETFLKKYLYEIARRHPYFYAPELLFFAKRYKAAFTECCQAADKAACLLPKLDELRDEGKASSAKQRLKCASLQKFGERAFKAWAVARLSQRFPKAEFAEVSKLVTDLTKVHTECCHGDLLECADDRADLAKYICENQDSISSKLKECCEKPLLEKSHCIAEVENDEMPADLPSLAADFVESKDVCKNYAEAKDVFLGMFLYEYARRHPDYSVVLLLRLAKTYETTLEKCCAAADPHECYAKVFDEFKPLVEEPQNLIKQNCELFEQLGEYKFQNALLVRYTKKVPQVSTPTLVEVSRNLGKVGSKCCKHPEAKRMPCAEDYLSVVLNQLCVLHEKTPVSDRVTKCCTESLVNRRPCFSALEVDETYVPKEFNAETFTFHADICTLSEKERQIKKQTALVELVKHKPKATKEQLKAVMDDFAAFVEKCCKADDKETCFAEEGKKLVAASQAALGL
How it was run: (§4)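 Intrinsic HSA Trp fluorescence was quenched by compound titration at pH 7.4 and at 286, 298 or 310 K. Excitation was 295 nm, emission scanned 300–450 nm, both slits 2.5 nm, 1.0 cm quartz cells. Data were fitted by Stern–Volmer analysis to give KSV. Kq was calculated assuming an HSA fluorescence lifetime of 6.4 × 10^-9 s.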

Albumin [4] = target: T1, Albumin; assay: Ratio of binding affinity to human serum albumin in presence of Zn2+ to binding affinity to human serum albumin absence of Zn2+; type: ADME; conditions: isolated protein
Albumin [5] = target: T1, Albumin; assay: Ratio of binding affinity to human serum albumin in presence of Mg2+ to binding affinity to human serum albumin absence of Mg2+; type: ADME; conditions: isolated protein
Albumin [6] = target: T1, Albumin; assay: Ratio of binding affinity to human serum albumin in presence of Pb2+ to binding affinity to human serum albumin absence of Pb2+; type: ADME; conditions: isolated protein
Albumin [7] = target: T1, Albumin; assay: Ratio of binding affinity to human serum albumin in presence of Cu2+ to binding affinity to human serum albumin absence of Cu2+; type: ADME; conditions: isolated protein
DNA [8] = assay: Displacement of neutral red from calf thymus DNA by UV-vis absorption spectra analysis; type: nucleic-acid assay; conditions: Bos taurus
Albumin [9] = target: T1, Albumin; assay: Ratio of binding affinity to human serum albumin in presence of Ni2+ to binding affinity to human serum albumin absence of Ni2+; type: ADME; conditions: isolated protein
Albumin [10] = target: T1, Albumin; assay: Ratio of binding affinity to human serum albumin in presence of K+ to binding affinity to human serum albumin absence of K+; type: ADME; conditions: isolated protein
DNA [11] = assay: Binding affinity to calf thymus DNA by UV-vis absorption spectra analysis; type: nucleic-acid assay; conditions: Bos taurus
Albumin [12] = target: T1, Albumin; assay: Binding affinity to human serum albumin at pH 7.4 at 286 K by fluorescence quenching analysis; type: ADME; conditions: isolated protein; how it was run: as §4
Albumin [13] = target: T1, Albumin; assay: Ratio of binding affinity to human serum albumin in presence of Fe3+ to binding affinity to human serum albumin absence of Fe3+; type: ADME; conditions: isolated protein
Albumin [14] = target: T1, Albumin; assay: Ratio of binding affinity to human serum albumin in presence of Ca2+ to binding affinity to human serum albumin absence of Ca2+; type: ADME; conditions: isolated protein
Albumin [15] = target: T1, Albumin; assay: Binding affinity to human serum albumin at pH 7.4 at 298 K by fluorescence quenching analysis; type: ADME; conditions: isolated protein; how it was run: as §4

SMILES | MIC (Pseudomonas aeruginosa) [µg/mL] | MIC (Candida) [µg/mL] | MIC (Salmonella typhi) [µg/mL] | MIC (Candida albicans) [µg/mL] | MIC (Staphylococcus aureus [1]) [µg/mL] | MIC (Micrococcus luteus) [µg/mL] | MIC (Bacillus) [µg/mL] | MIC (Staphylococcus aureus [2]) [µg/mL] | MIC (Escherichia coli) [µg/mL] | MIC (Bacillus subtilis) [µg/mL] | other results
Cc1ccc(/C=C(/C(=O)c2ccc(F)cc2F)n2cncn2)cc1 | 16 (≈ 49.2 µM) | 16 (≈ 49.2 µM) | 64 (≈ 197 µM) | 16 (≈ 49.2 µM) | 32 (≈ 98.4 µM) | 64 (≈ 197 µM) | 64 (≈ 197 µM) | 32 (≈ 98.4 µM) | 32 (≈ 98.4 µM) | 64 (≈ 197 µM) | –
O=C(/C(=C/c1ccccc1)n1cncn1)c1ccc(F)cc1N1CCCCC1 | 16 (≈ 42.5 µM) | 8 (≈ 21.3 µM) | 8 (≈ 21.3 µM) | 16 (≈ 42.5 µM) | 4 (≈ 10.6 µM) | 4 (≈ 10.6 µM) | 8 (≈ 21.3 µM) | 16 (≈ 42.5 µM) | 16 (≈ 42.5 µM) | 8 (≈ 21.3 µM) | KSV (Albumin [3]): 5.84 ×10⁴ L/mol; Ratio (Albumin [4]): 0.918; Ratio (Albumin [5]): 1.068; Ratio (Albumin [6]): 0.819; Ratio (Albumin [7]): 0.959; Activity (DNA [8]): Active; Ratio (Albumin [9]): 0.835; Ratio (Albumin [10]): 1.324; Activity (DNA [11]): Dose-dependent effect; K (DNA [11]): 1.22 ×10⁴ L/mol; KSV (Albumin [12]): 7.59 ×10⁴ L/mol; Ratio (Albumin [13]): 1.151; Ratio (Albumin [14]): 0.887; KSV (Albumin [15]): 6.72 ×10⁴ L/mol
CCn1cc(C(=O)O)c(=O)c2cc(F)c(N3CCNCC3)cc21 [NORFLOXACIN] | 16 (≈ 50.1 µM) | – | 4 (≈ 12.5 µM) | – | 8 (≈ 25.1 µM) | 2 (≈ 6.26 µM) | 8 (≈ 25.1 µM) | 0.5 (≈ 1.57 µM) | 16 (≈ 50.1 µM) | 1 (≈ 3.13 µM) | –
O=C(/C(=C/c1ccc(F)cc1)n1cncn1)c1ccc(F)cc1F | 32 (≈ 97.2 µM) | 64 (≈ 194 µM) | 32 (≈ 97.2 µM) | 64 (≈ 194 µM) | 128 (≈ 389 µM) | 32 (≈ 97.2 µM) | 16 (≈ 48.6 µM) | 64 (≈ 194 µM) | 32 (≈ 97.2 µM) | 64 (≈ 194 µM) | –
O=C(/C(=C/c1ccccc1)n1cncn1)c1ccc(F)cc1N1CCCC1 | 16 (≈ 44.1 µM) | 256 (≈ 706 µM) | 4 (≈ 11 µM) | 32 (≈ 88.3 µM) | 16 (≈ 44.1 µM) | 16 (≈ 44.1 µM) | 16 (≈ 44.1 µM) | 16 (≈ 44.1 µM) | 8 (≈ 22.1 µM) | 8 (≈ 22.1 µM) | –
O=C(/C(=C/c1ccccc1)n1cncn1)c1ccc(N2CCOCC2)cc1N1CCOCC1 | 128 (≈ 287 µM) | 64 (≈ 144 µM) | 32 (≈ 71.8 µM) | 128 (≈ 287 µM) | 64 (≈ 144 µM) | 64 (≈ 144 µM) | 64 (≈ 144 µM) | 32 (≈ 71.8 µM) | 32 (≈ 71.8 µM) | 64 (≈ 144 µM) | –
O=C(N[C@H](CO)[C@H](O)c1ccc([N+](=O)[O-])cc1)C(Cl)Cl [CHLORAMPHENICOL] | 32 (≈ 99 µM) | – | 32 (≈ 99 µM) | – | 16 (≈ 49.5 µM) | 8 (≈ 24.8 µM) | 32 (≈ 99 µM) | 16 (≈ 49.5 µM) | 32 (≈ 99 µM) | 32 (≈ 99 µM) | –
O=C(/C(=C/c1ccccc1)n1cncn1)c1ccc(N2CCCC2)cc1N1CCCC1 | 32 (≈ 77.4 µM) | 4 (≈ 9.67 µM) | 8 (≈ 19.3 µM) | 8 (≈ 19.3 µM) | 16 (≈ 38.7 µM) | 16 (≈ 38.7 µM) | 32 (≈ 77.4 µM) | 32 (≈ 77.4 µM) | 32 (≈ 77.4 µM) | 16 (≈ 38.7 µM) | –
COc1ccc(/C=C(/C(=O)c2ccc(F)cc2F)n2cncn2)cc1 | 16 (≈ 46.9 µM) | 32 (≈ 93.8 µM) | 32 (≈ 93.8 µM) | 16 (≈ 46.9 µM) | 4 (≈ 11.7 µM) | 16 (≈ 46.9 µM) | 8 (≈ 23.4 µM) | 8 (≈ 23.4 µM) | 16 (≈ 46.9 µM) | 8 (≈ 23.4 µM) | –
O=C(/C(=C/c1ccc(Cl)cc1)n1cncn1)c1ccc(Cl)cc1 | 8 (≈ 23.2 µM) | 64 (≈ 186 µM) | 16 (≈ 46.5 µM) | 64 (≈ 186 µM) | 32 (≈ 93 µM) | 64 (≈ 186 µM) | 32 (≈ 93 µM) | 32 (≈ 93 µM) | 16 (≈ 46.5 µM) | 32 (≈ 93 µM) | –
